Laboratory results as given in ChEMBL document CHEMBL4765373, “Design, synthesis and biological evaluation of rasagiline-clorgyline hybrids as novel dual inhibitors of monoamine oxidase-B and amyloid-β aggregation against Alzheimer's disease” (Eur J Med Chem, 2020).
Activity calls are given as the source filed them. The rule behind the calls is not given here.

Key:
[1] = in vitro; details: PAMPA, pH 7.4
[2] = organism: Homo sapiens; test: Selectivity index, ratio of IC50 for recombinant human MAOA expressed in baculovirus infected BTI insect cells to IC50 for recombinant human MAOB expressed in baculovirus infected BTI insect cells
Method in brief: (§1)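 Recombinant human MAO-A or MAO-B with p-tyramine substrate; H2O2 production detected by Amplex Red. Compounds diluted in DMSO/PBS (final DMSO <0.1%) and incubated with enzyme and substrate 15 min at 37 °C in the dark. Fluorescence read at ex/em 545/590 nm; mean ± SD of three independent experiments.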

[3] = organism: Homo sapiens; test: Inhibition of self-induced amyloid beta (1 to 42) (unknown origin) peptide aggregation at 25 uM measured after 48 hrs by thioflavin-T fluorescence assay relative to control
[4] = molecular target: T1, MAO-A (Homo sapiens, UniProt P21397); test: Inhibition of recombinant human MAOA expressed in baculovirus infected BTI insect cells at 100 uM using p-tyramine as substrate measured after 15 mins by Amplex red reagent based fluorescence assay relative to control; details: probe p-tyramine
T1 sequence (P21397 whole entry): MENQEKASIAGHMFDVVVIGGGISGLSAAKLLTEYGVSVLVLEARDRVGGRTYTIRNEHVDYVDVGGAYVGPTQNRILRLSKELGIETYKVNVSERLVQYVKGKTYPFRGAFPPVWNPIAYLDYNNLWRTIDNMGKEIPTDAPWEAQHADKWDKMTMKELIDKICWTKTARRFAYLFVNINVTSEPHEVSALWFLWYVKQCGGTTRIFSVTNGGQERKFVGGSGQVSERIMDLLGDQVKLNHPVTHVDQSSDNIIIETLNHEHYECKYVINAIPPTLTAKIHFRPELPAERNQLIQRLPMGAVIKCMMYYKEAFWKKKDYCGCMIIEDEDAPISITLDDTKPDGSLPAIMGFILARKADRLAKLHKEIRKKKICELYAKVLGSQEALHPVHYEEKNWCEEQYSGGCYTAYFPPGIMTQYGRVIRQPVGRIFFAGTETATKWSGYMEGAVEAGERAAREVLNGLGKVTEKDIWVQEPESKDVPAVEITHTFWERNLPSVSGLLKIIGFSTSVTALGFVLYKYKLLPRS
Method in brief: as §1

[5] = molecular target: T2, Amine oxidase [flavin-containing] B (Homo sapiens, UniProt P27338); test: biochemical; type: cell-based, BTI
T2 sequence (P27338 whole entry): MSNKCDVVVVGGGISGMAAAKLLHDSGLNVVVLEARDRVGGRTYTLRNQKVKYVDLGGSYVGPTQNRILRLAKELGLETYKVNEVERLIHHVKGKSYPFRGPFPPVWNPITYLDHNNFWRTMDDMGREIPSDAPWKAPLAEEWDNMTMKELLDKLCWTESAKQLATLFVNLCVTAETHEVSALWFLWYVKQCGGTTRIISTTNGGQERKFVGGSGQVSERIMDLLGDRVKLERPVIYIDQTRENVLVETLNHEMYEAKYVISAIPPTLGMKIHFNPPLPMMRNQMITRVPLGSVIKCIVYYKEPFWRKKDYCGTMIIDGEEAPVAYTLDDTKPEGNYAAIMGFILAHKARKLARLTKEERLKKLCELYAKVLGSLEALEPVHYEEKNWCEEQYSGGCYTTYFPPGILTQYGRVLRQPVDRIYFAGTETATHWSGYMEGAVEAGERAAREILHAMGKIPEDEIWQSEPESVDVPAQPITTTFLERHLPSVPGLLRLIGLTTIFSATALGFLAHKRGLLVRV

[6] = test system: SH-SY5Y; test: Neuroprotective activity against 6-OHDA-induced cell death in human SH-SY5Y cells assessed as increase in cell survival at 1.563 to 25 uM incubated for 24 hrs by MTT assay; type: functional, cell-based; details: dose 1.563-25 µM
Method in brief: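 SH-SY5Y cells co-incubated with 200 µM 6-OHDA and compound at 1.563, 3.125, 6.25, 12.5 or 25 µM for 24 h. Viability read by MTT assay against a 6-OHDA-only group. Means ± SEM of three independent experiments.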

[7] = AUC (0 to infinity) in Sprague-Dawley rat at 3 mg/kg, iv by LC-MS/MS analysis; type: ADME, organism-based; parameters: time infinity, route intravenous, dose 3 mg/kg; details: in vivo
Method in brief: (§2)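 Male SD rats (n=3, 220 ± 20 g) dosed 3 mg/kg i.v. or 10 mg/kg by oral gavage. Plasma proteins precipitated with two volumes of 0.5% formic acid/acetonitrile; supernatant quantified by LC-MS/MS.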

[8] = Cmax in Sprague-Dawley rat at 10 mg/kg, po administered via gavage by LC-MS/MS analysis; type: ADME, organism-based; parameters: route oral, dose 10 mg/kg; details: in vivo
Method in brief: as §2

[9] = organism: Homo sapiens; test: Inhibition of self-induced amyloid beta (1 to 42) (unknown origin) peptide aggregation assessed as reduction in number of amyloid beta aggregates by TEM analysis
[10] = Cmax in Sprague-Dawley rat at 3 mg/kg, iv by LC-MS/MS analysis; type: ADME, organism-based; parameters: route intravenous, dose 3 mg/kg; details: in vivo
Method in brief: as §2

[11] = molecular target: T2, Amine oxidase [flavin-containing] B; test: Competitive inhibition of recombinant human MAOB expressed in baculovirus infected BTI insect cells at 2.5 to 10 nM using varying levels of p-tyramine as substrate by Lineweaver-Burk plot analysis; details: dose 2.5-10 nM
Method in brief: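 Recombinant hMAO-B initial rates measured with and without inhibitor at 2.5, 5 and 10 nM. p-Tyramine substrate at 0.05, 0.1, 0.5, 1.0, 1.5 and 3.0 mM. H2O2 production read by Amplex Red fluorescence. Mechanism taken from overlaid Lineweaver–Burk reciprocal plots.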

[12] = AUC (0 to infinity) in Sprague-Dawley rat at 10 mg/kg, po administered via gavage by LC-MS/MS analysis; type: ADME, organism-based; parameters: route oral, time infinity, dose 10 mg/kg; details: in vivo
Method in brief: as §2

[13] = Clearance in Sprague-Dawley rat at 3 mg/kg, iv by LC-MS/MS analysis; type: ADME, organism-based; details: in vivo
Method in brief: as §2

[14] = Half life in Sprague-Dawley rat at 10 mg/kg, po administered via gavage by LC-MS/MS analysis; type: ADME, organism-based; details: in vivo
Method in brief: as §2

[15] = Oral bioavailability in Sprague-Dawley rat at 10 mg/kg administered via gavage by LC-MS/MS analysis; type: ADME, organism-based; details: in vivo
Method in brief: as §2

[16] = test system: SH-SY5Y; test: Cytotoxicity against human SH-SY5Y cells assessed as reduction in cell viability at 25 uM after 24 hrs by MTT assay; type: cell-based
Method in brief: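 SH-SY5Y cells grown in DMEM with FBS, penicillin/streptomycin, 5% CO2, 37 °C. Seeded at 10,000 cells/well and exposed to compound (6.25–100 µM) for 24 h at 37 °C. MTT added for 4 h, formazan dissolved in DMSO, absorbance read at 570 nm (reference 630 nm). Mean ± SD of three independent experiments.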

[17] = Half life in Sprague-Dawley rat at 3 mg/kg, iv by LC-MS/MS analysis; type: ADME, organism-based; details: in vivo
Method in brief: as §2

[18] = Tmax in Sprague-Dawley rat at 10 mg/kg, po administered via gavage by LC-MS/MS analysis; type: ADME, organism-based; details: in vivo
Method in brief: as §2

[19] = molecular target: T2, Amine oxidase [flavin-containing] B; test: Inhibition of recombinant human MAOB expressed in baculovirus infected BTI insect cells at 100 uM using p-tyramine as substrate measured after 15 mins by Amplex red reagent based fluorescence assay relative to control; details: 0.25 h
Method in brief: as §1

| Compound | Papp at 16 h [1] [×10⁻⁶ cm/s] | Ratio IC50 [2] | inhibition [3] [%] | inhibition at 0.25 h, 100 µM [4] [%] | IC50 [5] [nM] | further results |
| --- | --- | --- | --- | --- | --- | --- |
| C#CCN(C)CCCCOc1ccc2c(c1)CCCC2=O | 8.7 | > 1380 | 13.4 | 30.9 | 72.5 | – |
| C#CCN(C)CCCCCCOc1ccc2c(c1)OCC2=O | 8.3 | > 1930 | 9.76 | 11.7 | 51.9 | – |
| C#CCN(C)CCCCCCOc1ccc(C(C)=O)cc1 | 8.69 | > 4900 | 12.7 | 37.3 | 20.4 | – |
| C#CCN(C)CCCCCOc1ccc(C=O)c(OC)c1 | 14 | > 17 | 0.82 | 27.1 | 5730 | – |
| C#CCN(C)CCCCCOc1cccc(OC)c1 | 10.5 | > 991 | 22.2 | 32.3 | 101 | – |
| C#CCN(C)CCCCCOc1ccc2c(c1)OCCC2=O | 10.2 | > 2.5 10^4No_unit | 40.8 | 6.04 | 4 | Activity [6]: Active; AUC [7]: 247.74 ng·h/mL; Cmax [8]: 142 ng/mL; inhibition [9]: Active; Cmax [10]: 639 ng/mL; inhibition (INH) [11]: Active; AUC(0-inf) [12]: 268 ng·h/mL; CL [13]: 55.5 mL/min/kg; half-life [14]: 1.33 h; bioavailability [15]: 36.1%; Activity [16]: Non-Toxic; half-life [17]: 1.02 h; Tmax [18]: 0.3 h |
| C#CCN(C)CCCCOc1ccc(C(C)=O)cc1 | 10.6 | > 1770 | 6.18 | 28.6 | 56.5 | – |
| C#CCN(C)CCCOc1ccc2c(c1)OCCC2=O | 9.21 | > 9 | 7.77 | 32.1 | 11400 | – |
| C#CCN(C)CCCCCCOc1ccc2c(c1)CCC2=O | 12.8 | > 777 | 0.68 | 4.42 | 129 | – |
| C#CCN(C)CCCCOc1ccc2c(c1)CCC2=O | 9.61 | > 273 | 31.3 | 7.93 | 366 | – |
| C#CCN(C)CCCCOc1ccc(C(C)=O)cc1OC | 12.5 | > 87 | 21.8 | 21.1 | 1150 | – |
| C#CCN[C@@H]1CCc2ccccc21 [RASAGILINE] | – | – | – | 47.9 | – | Activity [6]: Active |
| C#CCN(C)CCCCCOc1ccc(C(C)=O)cc1OC | 12.9 | > 15 | 5.74 | 39.5 | 6520 | – |
| COc1cc(/C=C/C(=O)CC(=O)/C=C/c2ccc(O)c(OC)c2)ccc1O | – | – | 46.1 | – | – | inhibition [9]: Active |
| C#CCN(C)CCCCCCCCOc1ccc2c(c1)OCCC2=O | 8.91 | > 237 | 0.34 | 28.6 | 422 | – |
| C[C@]12CC[C@@H]3c4ccc(O)cc4CC[C@H]3[C@@H]1CC[C@@H]2O [ESTRADIOL] | 12.4 | – | – | – | – | – |
| C#CCN(C)CCCCCOc1ccc2c(c1)CCC2=O | 10.9 | > 1060 | 11.4 | 31 | 94.8 | – |
| C#CCN(C)CCCCCCOc1ccc2c(c1)OCCC2=O | 8.54 | > 855 | 0.66 | 34.1 | 117 | – |
| CN(C)CCCN1c2ccccc2Sc2ccc(Cl)cc21 [CHLORPROMAZINE] | 7.12 | – | – | – | – | – |
| C#CCN(C)CCCCCCOc1ccc(C=O)c(OC)c1 | 11.2 | > 181 | 0.99 | 37.4 | 552 | – |
| C#CCN(C)CCCCOc1ccc2c(c1)OCCC2=O | 13.7 | > 1700 | 43.9 | 22.8 | 58.9 | – |
| C#CCN(C)CCCCCOc1ccc2c(c1)CCCC2=O | 10.6 | > 2160 | 10.3 | 26.1 | 46.3 | – |
| C#CCN(C)CCCCOc1ccc(C=O)c(OC)c1 | 13.1 | – | 0.86 | 29.4 | – | inhibition at 100 µM [19]: 41.2% |
| C#CCN(C)CCCCCCOc1ccc2c(c1)CCCC2=O | 8.58 | > 751 | 18.1 | 25 | 133 | – |
